Measurements from ChEMBL document CHEMBL1125031, “Structure-activity relationship of antiestrogens. Studies on 2,3-diaryl-1-benzopyrans” (J Med Chem, 1990).
One block for each molecule: values may come before it.

Tests used:
[1] = molecular target: T1, Estrogen receptor (Rattus norvegicus) (UniProt P06211+Q62986); assay: Antiestrogenic activity in presence of estradiol at 10 ug/rat; type: functional
[2] = molecular target: T1, Estrogen receptor (Rattus norvegicus); assay: Antiestrogenic activity in presence of estradiol at 30 ug/rat; type: functional
[3] = molecular target: T1, Estrogen receptor (Rattus norvegicus); assay: Antiestrogenic activity in presence of estradiol at 0 ug/rat; type: functional
[4] = molecular target: T1, Estrogen receptor (Rattus norvegicus); assay: Antiestrogenic activity in presence of estradiol at 1 ug/rat; type: functional
[5] = molecular target: T1, Estrogen receptor (Rattus norvegicus); assay: Estrogenic activity as mean uterine weight in rats after 10 ug dose; type: functional
Method in brief: (§1)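 Immature female Sprague-Dawley rats, 21–23 days old, in groups of 6–9. Test doses suspended in 0.2 mL propylene glycol–0.9% saline (1:1, v/v) and given subcutaneously on three consecutive days; vehicle-only controls. Autopsy 24 h after the last injection, uterine wet weight recorded in mg as mean ± SD.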

[6] = molecular target: T1, Estrogen receptor (Rattus norvegicus); assay: Antiestrogenic activity in presence of estradiol as mean uterine weight in rats after 10 ug dose; type: functional
[7] = molecular target: T1, Estrogen receptor (Rattus norvegicus); assay: Estrogenic activity as mean uterine weight in rats at 0 ug/rat; type: functional; method in brief: as §1
[8] = molecular target: T1, Estrogen receptor (Rattus norvegicus); assay: Estrogenic activity as mean uterine weight in rats at 1 ug/rat; type: functional; method in brief: as §1
[9] = molecular target: T1, Estrogen receptor (Rattus norvegicus); assay: Estrogenic activity as mean uterine weight in rats at 30 ug/rat; type: functional; method in brief: as §1
[10] = molecular target: T1, Estrogen receptor (Rattus norvegicus); assay: Mean percent inhibition of uterotrophic effect in rats at 0 ug/rat; type: functional
[11] = molecular target: T1, Estrogen receptor (Rattus norvegicus); assay: Mean percent inhibition of uterotrophic effect in rats at 1 ug/rat; type: functional
[12] = molecular target: T1, Estrogen receptor (Rattus norvegicus); assay: Mean percent inhibition of uterotrophic effect in rats at 10 ug/rat; type: functional
[13] = molecular target: T1, Estrogen receptor (Rattus norvegicus); assay: Mean percent inhibition of uterotrophic effect in rats at 30 ug/rat; type: functional
[14] = molecular target: T1, Estrogen receptor (Rattus norvegicus); assay: Estrogenic activity as mean uterine weight in rats after 1 mg dose; type: functional; method in brief: as §1
[15] = molecular target: T1, Estrogen receptor (Rattus norvegicus); assay: Antiestrogenic activity in presence of estradiol as mean uterine weight in rats at 1 mg dose
[16] = molecular target: T1, Estrogen receptor (Rattus norvegicus); assay: Estrogenic activity as mean uterine weight in rats at 10 ug/rat; type: functional; method in brief: as §1

Structure (SMILES): COc1ccc2c(c1)OC(c1ccc(OCCN3CCCC3)cc1)C(c1ccccc1)=C2 (stereo unspecified)
Mean weight [1]: 27.5 mg
Mean weight [2]: 23.6 mg
Mean weight [3]: 44.7 mg
Mean weight [4]: 38.3 mg
Mean weight [5]: 27.6 mg
Mean weight [6]: 28.3 mg
Mean weight [7]: 10.6 mg
Mean weight [8]: 23.8 mg
Mean weight [9]: 25 mg
inhibition [10]: 0%
inhibition [11]: 9%
inhibition [12]: 50%
inhibition [13]: 65%

Structure (SMILES): O=c1c(-c2ccccc2)c(-c2ccc(OCCN3CCCC3)cc2)oc2ccccc12
Mean weight [5]: 13.2 mg
Mean weight [6]: 40.3 mg

Structure (SMILES): c1ccc(C2Cc3ccccc3OC2c2ccc(OCCN3CCCC3)cc2)cc1 (stereo unspecified)
Mean weight [14]: 12.3 mg
Mean weight [6]: 57.2 mg

Structure (SMILES): COc1ccc2c(c1)OC(c1ccc(OCCN3CCCC3)cc1)C(c1ccccc1)C2=O (stereo unspecified)
Mean weight [5]: 12 mg
Mean weight [6]: 46.5 mg

Second part, the molecule after the results:

Mean weight [14]: 26.2 mg
Mean weight [15]: 46.7 mg
Structure (SMILES): Oc1ccc(C2=C(c3ccccc3)Cc3ccccc3O2)cc1

Mean weight [14]: 14.9 mg
Mean weight [6]: 59 mg
Structure (SMILES): Oc1ccc(C2Oc3ccccc3CC2c2ccccc2)cc1 (stereo unspecified)

Mean weight [5]: 11.1 mg
Mean weight [6]: 40.7 mg
Structure (SMILES): O=c1c(-c2ccccc2)c(-c2ccccc2)oc2cc(OCCN3CCCC3)ccc12

Mean weight [2]: 22.2 mg
Mean weight [3]: 45.1 mg
Mean weight [4]: 39.9 mg
Mean weight [5]: 24.6 mg
Mean weight [7]: 11.2 mg
Mean weight [8]: 22.5 mg
Mean weight [9]: 23.6 mg
Mean weight [16]: 24.6 mg
inhibition [10]: 0%
inhibition [11]: 12%
inhibition [12]: 66%
inhibition [13]: 70%
Structure (SMILES): C1=C(c2ccccc2)C(c2ccc(OCCN3CCCC3)cc2)Oc2ccccc21 (stereo unspecified)

Mean weight [14]: 24 mg
Mean weight [6]: 29.4 mg
Structure (SMILES): c1ccc(C2=C(c3ccc(OCCN4CCCC4)cc3)Oc3ccccc3C2)cc1

Mean weight [14]: 13.8 mg
Mean weight [6]: 48.8 mg
Structure (SMILES): Oc1ccc(C2Oc3ccccc3C=C2c2ccccc2)cc1 (stereo unspecified)
